In ChEMBL document CHEMBL5247671, “Design and Synthesis of Pyrazole-Based Macrocyclic Kinase Inhibitors Targeting BMPR2” (ACS Med Chem Lett, 2023):

How the values were obtained:
[1] = molecular target: T1, Glycogen synthase kinase-3 beta (Homo sapiens, UniProt P49841); assay: Binding affinity to recombinant GSK3B (unknown origin) assessed as change in melting temperature at 10 uM by DSF assay
In short: (§1)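 Differential scanning fluorimetry on an in-house panel of 90 recombinant kinases. Stabilization is read as the shift in melting temperature (ΔTm) relative to ligand-free protein. Staurosporine served as the positive control, and binding was also compared against its ΔTm.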
Target sequence in this assay (P49841 whole entry, looked up): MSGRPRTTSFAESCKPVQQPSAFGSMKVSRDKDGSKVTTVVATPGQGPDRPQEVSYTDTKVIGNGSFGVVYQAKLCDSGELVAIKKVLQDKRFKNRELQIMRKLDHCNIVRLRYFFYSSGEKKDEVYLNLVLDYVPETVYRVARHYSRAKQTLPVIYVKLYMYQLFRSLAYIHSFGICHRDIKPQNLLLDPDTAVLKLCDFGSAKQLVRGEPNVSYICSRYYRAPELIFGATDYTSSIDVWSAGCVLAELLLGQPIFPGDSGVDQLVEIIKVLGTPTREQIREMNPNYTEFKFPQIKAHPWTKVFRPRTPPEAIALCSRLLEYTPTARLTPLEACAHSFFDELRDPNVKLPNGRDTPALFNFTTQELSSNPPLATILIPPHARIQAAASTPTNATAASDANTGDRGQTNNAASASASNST

[2] = molecular target: T2, Bone morphogenetic protein receptor type-2 (Homo sapiens) (UniProt Q13873); assay: Binding affinity to recombinant BMPR2 (unknown origin) assessed as change in melting temperature at 10 uM by DSF assay; in short: as §1
T2 sequence (whole entry): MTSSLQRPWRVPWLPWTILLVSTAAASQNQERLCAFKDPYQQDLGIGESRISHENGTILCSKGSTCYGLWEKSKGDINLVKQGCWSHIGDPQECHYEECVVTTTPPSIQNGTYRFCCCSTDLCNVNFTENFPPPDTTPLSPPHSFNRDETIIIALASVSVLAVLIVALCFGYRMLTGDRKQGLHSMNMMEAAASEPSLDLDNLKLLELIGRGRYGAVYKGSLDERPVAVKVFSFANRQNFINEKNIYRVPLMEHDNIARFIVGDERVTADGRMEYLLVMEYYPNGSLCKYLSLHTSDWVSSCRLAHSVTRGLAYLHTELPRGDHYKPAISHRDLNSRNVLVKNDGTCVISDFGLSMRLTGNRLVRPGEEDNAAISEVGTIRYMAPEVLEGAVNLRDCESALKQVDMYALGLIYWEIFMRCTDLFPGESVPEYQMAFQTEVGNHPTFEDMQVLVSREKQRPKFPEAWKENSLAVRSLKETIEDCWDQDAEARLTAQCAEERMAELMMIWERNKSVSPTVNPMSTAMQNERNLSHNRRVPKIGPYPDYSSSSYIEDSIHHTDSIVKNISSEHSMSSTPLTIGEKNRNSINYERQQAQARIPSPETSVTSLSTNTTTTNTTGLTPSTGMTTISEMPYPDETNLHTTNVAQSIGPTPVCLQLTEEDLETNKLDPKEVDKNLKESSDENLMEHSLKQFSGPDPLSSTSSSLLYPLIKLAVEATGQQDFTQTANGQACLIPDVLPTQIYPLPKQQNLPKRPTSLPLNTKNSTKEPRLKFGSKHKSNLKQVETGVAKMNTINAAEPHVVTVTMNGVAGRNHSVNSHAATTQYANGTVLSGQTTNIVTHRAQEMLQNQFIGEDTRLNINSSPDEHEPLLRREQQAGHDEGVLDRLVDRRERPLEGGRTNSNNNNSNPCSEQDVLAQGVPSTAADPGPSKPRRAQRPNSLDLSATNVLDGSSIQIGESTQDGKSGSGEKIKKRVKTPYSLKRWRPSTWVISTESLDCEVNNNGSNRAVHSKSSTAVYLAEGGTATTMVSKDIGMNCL

[3] = molecular target: T1, Glycogen synthase kinase-3 beta; assay: Inhibition of N-terminal NanoLuc-fused full length lysed GSK3B (unknown origin) transfected in HEK293T cells incubated for 2 hrs in presence of tracer K8 by NanoBRET assay; assay type: cell-based
In short: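 GSK3B NanoBRET run in the lysed mode, with cells permeabilized by digitonin to bypass compound cell penetration. EC50 values were derived from tracer displacement.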
Target sequence in this assay (P49841 whole entry): as the sequence (P49841 whole entry, looked up) above

[4] = molecular target: Glycogen synthase kinase-3 alpha (Homo sapiens, UniProt P49840); assay: Inhibition of N-terminal NanoLuc-fused full length GSK3A (unknown origin) transfected in HEK293T cells incubated for 2 hrs in presence of tracer K8 by NanoBRET assay; assay type: cell-based
In short: (§2)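 Cellular target engagement by NanoBRET in intact cells expressing NanoLuc-fused GSK3A or GSK3B, with EC50 values derived from tracer displacement.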

[5] = molecular target: T3, Bone morphogenetic protein receptor type-2 (Homo sapiens, UniProt Q13873); assay: Inhibition of BMPR2 (174 to end residues) (unknown origin) using MBP as substrate incubated for 60 mins in presence of ATP by ADP Glo assay
T3 sequence (Q13873 whole entry): T2 sequence (whole entry)
In short: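 Enzymatic inhibition of the BMPR2 kinase was read out by ADP-Glo detection of ADP formed, and IC50 values were derived from concentration–response data.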

[6] = molecular target: T1, Glycogen synthase kinase-3 beta; assay: Inhibition of N-terminal NanoLuc-fused full length intact GSK3B (unknown origin) transfected in HEK293T cells incubated for 2 hrs in presence of tracer K8 by NanoBRET assay; assay type: cell-based; in short: as §2
Target sequence in this assay (P49841 whole entry): as the sequence (P49841 whole entry, looked up) above

TGF-beta receptor type-1 = molecular target: T4, TGF-beta receptor type-1 (Homo sapiens, UniProt P36897); assay: Inhibition of ALK5 (unknown origin) assessed as dissociation constant
T4 sequence (P36897 whole entry): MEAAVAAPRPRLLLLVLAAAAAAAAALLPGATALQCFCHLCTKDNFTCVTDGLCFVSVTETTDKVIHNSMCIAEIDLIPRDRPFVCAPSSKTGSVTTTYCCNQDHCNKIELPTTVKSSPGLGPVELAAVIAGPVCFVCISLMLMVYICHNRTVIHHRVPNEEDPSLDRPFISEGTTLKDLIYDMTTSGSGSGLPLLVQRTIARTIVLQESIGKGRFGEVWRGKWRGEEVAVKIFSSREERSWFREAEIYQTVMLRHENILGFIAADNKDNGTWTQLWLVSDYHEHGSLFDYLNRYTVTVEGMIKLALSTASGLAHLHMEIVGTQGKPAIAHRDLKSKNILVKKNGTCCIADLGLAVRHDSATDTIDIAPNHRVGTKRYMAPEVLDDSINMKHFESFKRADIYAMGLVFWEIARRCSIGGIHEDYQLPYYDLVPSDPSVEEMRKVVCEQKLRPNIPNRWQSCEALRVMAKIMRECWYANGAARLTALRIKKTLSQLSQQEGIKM

[7] = molecular target: T3, Bone morphogenetic protein receptor type-2; assay: Inhibition of BMPR2 (unknown origin) assessed as dissociation constant by ITC assay
In short: (§3)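 Binding measured by isothermal titration calorimetry against the recombinant BMPR2 kinase domain. Thermodynamic binding parameters, including the dissociation constant, were derived from the titration data.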

[8] = molecular target: T2, Bone morphogenetic protein receptor type-2 (Homo sapiens); assay: Binding affinity to BMPR2 (unknown origin) assessed as change in entropy by ITC assay; in short: as §3
[9] = molecular target: T2, Bone morphogenetic protein receptor type-2 (Homo sapiens); assay: Binding affinity to BMPR2 (unknown origin) assessed as change in enthalpy by ITC assay; in short: as §3
[10] = tested on: BMP2-inducible protein kinase (Homo sapiens); assay: Binding affinity to recombinant BMP2K (unknown origin) assessed as change in melting temperature at 10 uM by DSF assay
[11] = molecular target: T5, Serine/threonine-protein kinase 3 (Homo sapiens) (UniProt Q13188); assay: Binding affinity to recombinant STK3 (unknown origin) assessed as change in melting temperature at 10 uM by DSF assay; in short: as §1
T5 sequence (whole entry): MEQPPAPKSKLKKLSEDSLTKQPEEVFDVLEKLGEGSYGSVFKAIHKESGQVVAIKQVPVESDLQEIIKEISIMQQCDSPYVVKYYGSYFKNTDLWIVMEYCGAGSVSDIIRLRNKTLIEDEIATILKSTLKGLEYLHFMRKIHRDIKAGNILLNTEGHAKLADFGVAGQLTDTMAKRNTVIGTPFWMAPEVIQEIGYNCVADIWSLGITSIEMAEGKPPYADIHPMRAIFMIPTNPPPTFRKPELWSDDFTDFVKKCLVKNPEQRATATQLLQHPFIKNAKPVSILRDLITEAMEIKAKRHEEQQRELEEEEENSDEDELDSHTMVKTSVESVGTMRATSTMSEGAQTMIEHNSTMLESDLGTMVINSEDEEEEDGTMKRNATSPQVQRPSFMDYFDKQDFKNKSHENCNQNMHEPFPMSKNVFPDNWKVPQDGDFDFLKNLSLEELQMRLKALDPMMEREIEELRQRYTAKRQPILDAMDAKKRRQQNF

Glycogen synthase kinase-3 alpha, sequence (P49840 whole entry, the tested form may be a part): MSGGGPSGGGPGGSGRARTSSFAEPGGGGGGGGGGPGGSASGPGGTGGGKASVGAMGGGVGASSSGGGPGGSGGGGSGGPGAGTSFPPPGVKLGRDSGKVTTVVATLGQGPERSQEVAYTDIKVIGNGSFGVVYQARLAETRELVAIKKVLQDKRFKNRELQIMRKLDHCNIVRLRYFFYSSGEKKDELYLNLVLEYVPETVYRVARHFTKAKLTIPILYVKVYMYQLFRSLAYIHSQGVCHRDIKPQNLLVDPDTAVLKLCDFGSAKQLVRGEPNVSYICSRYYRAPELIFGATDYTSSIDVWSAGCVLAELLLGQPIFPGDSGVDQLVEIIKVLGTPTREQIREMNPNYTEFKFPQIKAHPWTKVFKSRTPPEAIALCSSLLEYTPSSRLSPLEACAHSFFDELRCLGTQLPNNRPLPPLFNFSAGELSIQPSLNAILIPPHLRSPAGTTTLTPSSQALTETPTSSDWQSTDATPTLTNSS

SMILES	ΔTm [1] [°C]	ΔTm [2] [°C]	IC50 [3] [µM]	IC50 [4] [µM]	IC50 [5] [µM]	IC50 [6] [µM]	Kd (TGF-beta receptor type-1) [µM]	Kd [7] [µM]	deltaS [8] [cal/mol.K]	deltaH [9] [kcal/mol]	ΔTm [10] [°C]	ΔTm [11] [°C]
O=C1NCCCCCNc2nccc(n2)Nc2cc1[nH]n2	4.9	4.6	3.5	> 45	0.63	> 45	–	–	–	–	–	–
N#CCc1ccc(Nc2nccc(Nc3cc(C4CC4)[nH]n3)n2)cc1	14	9.2	0.0012	0.004	0.0362	0.0038	0.324	0.186	-1.97	-9.61	–	–
O=C1NCCCCCCNc2nccc(n2)Nc2cc1[nH]n2	> 5	–	–	–	–	–	–	–	–	–	> 5	> 5
O=C1NCCc2cccc(c2)Nc2nccc(n2)Nc2cc1[nH]n2	7.2	5	–	–	0.461	–	–	–	–	–	–	–
